# Source: ChEMBL document CHEMBL4041520, “Novel pyrimidine-2,4-dione-1,2,3-triazole and furo[2,3-d]pyrimidine-2-one-1,2,3-triazole hybrids as potential anti-cancer agents: Synthesis, computational and X-ray analysis and biological evaluation” (Eur J Med Chem, 2017)
# What was measured:
# HepG2 = test: Antiproliferative activity against human HepG2 cells after 72 hrs by MTT assay; type: functional, cell-based; conditions: HepG2, 72 h
# Summary of the method: (§1)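 Monolayers grown in DMEM with 10% FBS and 2 mM L-glutamine at 37 °C, 5% CO2. Cells seeded at 5000 per well on day 0. Compounds added in five 10-fold dilutions (0.01–100 µM), DMSO ≤0.1%, for 72 h. MTT absorbance converted to percentage growth versus untreated wells. IC50 by linear regression of the dose-response curve; highest concentration reported when not reached. Quadruplicate points, three experiments.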
# SW-620 = test: Antiproliferative activity against human SW620 cells after 72 hrs by MTT assay; type: functional, cell-based; conditions: SW-620, 72 h; summary of the method: as §1
# A549 = test: Antiproliferative activity against human A549 cells after 72 hrs by MTT assay; type: functional, cell-based; conditions: A549, 72 h; summary of the method: as §1
# HeLa = test: Antiproliferative activity against human HeLa cells after 72 hrs by MTT assay; type: functional, cell-based; summary of the method: as §1
# CFPAC-1 = test: Antiproliferative activity against human CFPAC-1 cells after 72 hrs by MTT assay; type: functional, cell-based; conditions: CFPAC-1, 72 h; summary of the method: as §1
# WI-38 = test: Antiproliferative activity against human WI38 cells after 72 hrs by MTT assay; type: cell-based; conditions: WI-38, 72 h; summary of the method: as §1
SMILES,IC50 (HepG2) [µM],IC50 (SW-620) [µM],IC50 (A549) [µM],IC50 (HeLa) [µM],IC50 (CFPAC-1) [µM],IC50 (WI-38) [µM]
O=c1nc2oc(CCCCl)cc2cn1Cc1cn(-c2ccc(F)cc2)nn1,14.6,> 100,68.4,6.99,6.49,< 0.01
CCCCCCc1cc2cn(Cc3cn(Cc4ccccc4)nn3)c(=O)nc2o1,68.7,93.5,51,59.4,67,62.8
O=c1nc2oc(CCCCl)cc2cn1Cc1cn(Cc2ccccc2)nn1,27.6,75.5,27.9,9.58,23.5,5.2
O=c1nc2oc(CCCCl)c(C#CCCCCl)c2cn1Cc1cn(Cc2ccccc2)nn1,25.5,33.9,26.9,25.4,32.8,17.6
O=c1nc2oc(C3CC3)c(C#CC3CC3)c2cn1Cc1cn(-c2ccccc2F)nn1,39.1,49.1,38.3,51.2,54.5,45.9
CCCCCc1ccc(C#Cc2c(-c3ccc(CCCCC)cc3)oc3nc(=O)n(Cc4cn(Cc5ccccc5)nn4)cc23)cc1,> 100,> 100,> 100,73,> 100,2.65
O=c1[nH]c(=O)n(Cc2cn(-c3ccccc3F)nn2)cc1I,> 100,> 100,95.1,> 100,> 100,73.1
O=c1c(I)cn(Cc2cn(-c3ccccc3F)nn2)c(=O)n1Cc1cn(-c2ccccc2F)nn1,36.1,> 100,53.4,49.8,55.9,2.22
CCCCCc1ccc(C#Cc2c(-c3ccc(CCCCC)cc3)oc3nc(=O)n(Cc4cn(-c5ccc(Cl)cc5)nn4)cc23)cc1,> 100,> 100,> 100,> 100,> 100,> 100
CCCCCc1ccc(C#Cc2c(-c3ccc(CCCCC)cc3)oc3nc(=O)n(Cc4cn(-c5ccccc5F)nn4)cc23)cc1,72.5,57.1,38.6,9,> 100,7.34
C#CCn1c(=O)c(I)cn(Cc2cn(-c3ccccc3F)nn2)c1=O,> 100,> 100,56.2,> 100,> 100,0.16
CCCCCCC#Cc1c(CCCCCC)oc2nc(=O)n(Cc3cn(-c4ccc(Cl)cc4)nn3)cc12,> 100,> 100,> 100,> 100,> 100,> 100
O=c1nc2oc(C3CC3)c(C#CC3CC3)c2cn1Cc1cn(Cc2ccccc2)nn1,2.67,9.72,4.81,6.51,4.59,0.29
O=c1nc2oc(CCCCl)cc2cn1Cc1cn(-c2ccccc2F)nn1,79.8,> 100,69.8,66.5,81.8,76.5
CCCCCCc1cc2cn(Cc3cn(-c4ccccc4F)nn3)c(=O)nc2o1,> 100,> 100,> 100,> 100,> 100,69.2
C#CCn1c(=O)c(I)cn(Cc2cn(-c3ccc(F)cc3)nn2)c1=O,5.11,6.63,3.06,4.5,4.21,< 0.01
O=c1[nH]c(=O)n(Cc2cn(-c3ccc(Cl)cc3)nn2)cc1I,> 100,34.6,50.6,6.79,77.2,< 0.01
O=c1[nH]cc(F)c(=O)[nH]1 [FLUOROURACIL],,0.08,2.8,8.81,0.14,0.94
